Experiments:
Assay type in all cases: cell-based, mouse
HT22 cells [1] = assay: TUNEL assay of glutamate-induced oxytosis; conditions: 2 mM glutamate alone for 18 h, normalized by nuclei count
HT22 cells [2] = assay: Cell morphology by phase contrast microscopy; conditions: 50 μM peptide or 2 mM glutamate (positive control), 24 h
HT22 cells [3] = assay: Immunofluorescent staining of ssDNA; conditions: 2 mM glutamate alone for 18 h
Method in brief: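 HT22 cells on cover glass (5 × 10⁴ cells/well, 24 h) exposed to 2 mM L-glutamate in fresh medium for 18 h. Fixed in 4% paraformaldehyde (pH 7.4, 4 °C, 30 min), acetone-permeabilised, goat-serum blocked. Rabbit anti-ssDNA (1:200, 4 °C overnight), Alexa 594 secondary with DAPI. Confocal imaging; ssDNA-positive cells counted over total nuclei. At least three repeats, mean ± SD, ANOVA/Tukey-Kramer.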

AIF = AIF nuclear translocation by immunocytochemistry; conditions: HT22 cells, 2 mM glutamate alone for up to 18 h

In the case of `N[C@@H](CCC(=O)O)C(=O)O` [glutamate, L-glutamate], the TUNEL-positive cells (HT22 cells [1]) is reported as “up to 73%”, the cell morphology (HT22 cells [2]) is reported as “induced cell detachment and shrinkage” and the ssDNA-positive cells (HT22 cells [3]) is reported as 40%. For the same molecule, the AIF localization (AIF) was “induced diffuse localization of AIF in both cytoplasm and nucleus”.

Reference: PMC8374356 (Biochemistry and Biophysics Reports, 2021)
